# In ChEMBL document CHEMBL3763115, “Silibinin derivatives as anti-prostate cancer agents: Synthesis and cell-based evaluations” (Eur J Med Chem, 2016):
# Tests used:
# LNCaP [1] = assay: Antiproliferative activity against human LNCAP cells assessed as reduction in cell viability after 3 days by WST-1 cell proliferation assay; assay type: functional, cell-based; conditions: 72 h
# Summary of the method: (§1)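 Cells from ATCC; PC-3 and LNCaP grown in RPMI-1640, DU145 in EMEM, each with 10% FBS and 1% penicillin/streptomycin, 37 °C, 5% CO2. 3,200 cells per well, treated at 5 concentrations for 3 days with 0.25% DMSO as vehicle control. WST-1 reagent added, 3 h at 37 °C, absorbance read at 430 nm. IC50 from linear fit of at least five doses, mean of at least triplicates.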
# [2] = Antiproliferative activity against human DU145 cells assessed as reduction in cell viability after 3 days by WST-1 cell proliferation assay; assay type: functional, cell-based; conditions: DU-145, 72 h; summary of the method: as §1
# [3] = Antiproliferative activity against human PC3 cells assessed as reduction in cell viability after 3 days by WST-1 cell proliferation assay; assay type: functional, cell-based; conditions: PC-3, 72 h; summary of the method: as §1
# LNCaP [4] = assay: Potency index, ratio of silibinin IC50 to compound IC50 for antiproliferative activity against human LNCAP cells; assay type: functional
# Summary of the method: (§2)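 Ratio of silibinin IC50 to derivative IC50. Both come from the 3-day WST-1 assay run in parallel (5 doses, absorbance at 430 nm, IC50 from linear fit, at least triplicates).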
# [5] = Potency index, ratio of silibinin IC50 to compound IC50 for antiproliferative activity against human DU145 cells; assay type: functional, DU-145; summary of the method: as §2
# [6] = Potency index, ratio of silibinin IC50 to compound IC50 for antiproliferative activity against human PC3 cells; assay type: functional, PC-3; summary of the method: as §2
# [7] = Cell cycle arrest in human PC3 cells assessed as accumulation at G0/G1 phase at 20 uM after 24 hrs by propidium iodide staining based flow cytometry (reference value: 49%); assay type: functional; conditions: PC-3
# Summary of the method: (§3)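 PC-3 cells (RPMI-1640, 10% FBS), 200,000 per well, allowed 3 h to attach, then exposed to compound with DMSO as vehicle control. Attached and floating cells collected at 24 and 30 h, fixed in cold 80% ethanol for 30 min at 4 °C, treated with RNase for 30 min at 37 °C, and stained with propidium iodide. DNA content read by flow cytometry within 0.5–1 h.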
# [8] = Cell cycle arrest in human PC3 cells assessed as accumulation at S phase at 20 uM after 24 hrs by propidium iodide staining based flow cytometry (reference value: 8%); assay type: functional; conditions: PC-3; summary of the method: as §3
# [9] = Cell cycle arrest in human PC3 cells assessed as accumulation at M phase at 20 uM after 24 hrs by propidium iodide staining based flow cytometry (reference value: 8%); assay type: functional; conditions: PC-3; summary of the method: as §3
# [10] = Cell cycle arrest in human PC3 cells assessed as accumulation at G2 phase at 20 uM after 24 hrs by propidium iodide staining based flow cytometry (reference value: 34%); assay type: functional; conditions: PC-3; summary of the method: as §3
# [11] = Cell cycle arrest in human PC3 cells assessed as accumulation at G0/G1 phase at 20 uM after 30 hrs by propidium iodide staining based flow cytometry (reference value: 55%); assay type: functional; conditions: PC-3; summary of the method: as §3
# [12] = Cell cycle arrest in human PC3 cells assessed as accumulation at S phase at 20 uM after 30 hrs by propidium iodide staining based flow cytometry (reference value: 5%); assay type: functional; conditions: PC-3; summary of the method: as §3
# [13] = Cell cycle arrest in human PC3 cells assessed as accumulation at M phase at 20 uM after 30 hrs by propidium iodide staining based flow cytometry (reference value: 5%); assay type: functional; conditions: PC-3; summary of the method: as §3
# [14] = Cell cycle arrest in human PC3 cells assessed as accumulation at G2 phase at 20 uM after 30 hrs by propidium iodide staining based flow cytometry (reference value: 30%); assay type: functional; conditions: PC-3; summary of the method: as §3
# PC-3 [15] = assay: Induction of apoptosis in human PC3 cells assessed as viable cells at 10 uM after 16 hrs by F2N12S/Sytox A advanced staining based flow cytometry (reference value: 86%); assay type: functional; conditions: PC-3, 16 h, read-out: Activity
# PC-3 [16] = assay: Induction of apoptosis in human PC3 cells assessed as viable cells at 20 uM after 16 hrs by F2N12S/Sytox A advanced staining based flow cytometry (reference value: 86%); assay type: functional; conditions: PC-3, 16 h, read-out: Activity
# PC-3 [17] = assay: Induction of apoptosis in human PC3 cells assessed as viable cells at 30 uM after 16 hrs by F2N12S/Sytox A advanced staining based flow cytometry (reference value: 86%); assay type: functional; conditions: PC-3, 16 h, read-out: Activity
# PC-3 [18] = assay: Induction of apoptosis in human PC3 cells assessed as viable cells at 40 uM after 16 hrs by F2N12S/Sytox A advanced staining based flow cytometry (reference value: 86%); assay type: functional; conditions: PC-3, 16 h, read-out: Activity
# PC-3 [19] = assay: Induction of apoptosis in human PC3 cells assessed as viable cells at 50 uM after 16 hrs by F2N12S/Sytox A advanced staining based flow cytometry (reference value: 86%); assay type: functional; conditions: PC-3, 16 h, read-out: Activity
# PC-3 [20] = assay: Induction of apoptosis in human PC3 cells assessed as apoptotic cells at 10 uM after 16 hrs by F2N12S/Sytox A advanced staining based flow cytometry (reference value: 3%); assay type: functional
# PC-3 [21] = assay: Induction of apoptosis in human PC3 cells assessed as apoptotic cells at 20 uM after 16 hrs by F2N12S/Sytox A advanced staining based flow cytometry (reference value: 3%); assay type: functional
# PC-3 [22] = assay: Induction of apoptosis in human PC3 cells assessed as apoptotic cells at 30 uM after 16 hrs by F2N12S/Sytox A advanced staining based flow cytometry (reference value: 3%); assay type: functional
# PC-3 [23] = assay: Induction of apoptosis in human PC3 cells assessed as apoptotic cells at 40 uM after 16 hrs by F2N12S/Sytox A advanced staining based flow cytometry (reference value: 3%); assay type: functional
# PC-3 [24] = assay: Induction of apoptosis in human PC3 cells assessed as apoptotic cells at 50 uM after 16 hrs by F2N12S/Sytox A advanced staining based flow cytometry (reference value: 3%); assay type: functional
# PC-3 [25] = assay: Induction of apoptosis in human PC3 cells assessed as necrotic cells at 10 uM after 16 hrs by F2N12S/Sytox A advanced staining based flow cytometry (reference value: 11%); assay type: functional
# PC-3 [26] = assay: Induction of apoptosis in human PC3 cells assessed as necrotic cells at 20 uM after 16 hrs by F2N12S/Sytox A advanced staining based flow cytometry (reference value: 11%); assay type: functional
# PC-3 [27] = assay: Induction of apoptosis in human PC3 cells assessed as necrotic cells at 30 uM after 16 hrs by F2N12S/Sytox A advanced staining based flow cytometry (reference value: 11%); assay type: functional
# PC-3 [28] = assay: Induction of apoptosis in human PC3 cells assessed as necrotic cells at 40 uM after 16 hrs by F2N12S/Sytox A advanced staining based flow cytometry (reference value: 11%); assay type: functional
# PC-3 [29] = assay: Induction of apoptosis in human PC3 cells assessed as necrotic cells at 50 uM after 16 hrs by F2N12S/Sytox A advanced staining based flow cytometry (reference value: 11%); assay type: functional
# PC-3 [30] = assay: Induction of apoptosis in human PC3 cells after 16 hrs by F2N12S/Sytox A advanced staining based flow cytometry; assay type: functional, cell-based
smiles,measurement,setting,value
CCOc1cc(O)c2c(=O)c(O)c(-c3ccc4c(c3)OC(c3ccc(O)c(OC)c3)C(CO)O4)oc2c1 (centres undefined),IC50,LNCaP [1],2.58 µM
same,IC50,[2],7.59 µM
same,IC50,[3],3.25 µM
same,Ratio IC50,LNCaP [4],17
same,Ratio IC50,[5],12
same,Ratio IC50,[6],22
same,Activity,[7],62%
same,Activity,[8],7%
same,Activity,[9],7%
same,Activity,[10],23%
same,Activity,[11],61%
same,Activity,[12],6%
same,Activity,[13],6%
same,Activity,[14],25%
same,viability at 10 µM,PC-3 [15],84%
same,viability at 20 µM,PC-3 [16],49%
same,viability at 30 µM,PC-3 [17],11%
same,viability at 40 µM,PC-3 [18],4%
same,viability at 50 µM,PC-3 [19],7%
same,Activity,PC-3 [20],9%
same,Activity,PC-3 [21],38%
same,Activity,PC-3 [22],68%
same,Activity,PC-3 [23],71%
same,Activity,PC-3 [24],66%
same,Activity,PC-3 [25],7%
same,Activity,PC-3 [26],13%
same,Activity,PC-3 [27],25%
same,Activity,PC-3 [28],25%
same,Activity,PC-3 [29],27%
same,Activity,PC-3 [30],Dose-dependent effect
CCCCOc1cc(O)c2c(=O)c(O)c(-c3ccc4c(c3)OC(c3ccc(O)c(OC)c3)C(CO)O4)oc2c1 (centres undefined),IC50,LNCaP [1],3.19 µM
same,IC50,[2],5.81 µM
same,IC50,[3],4.55 µM
same,Ratio IC50,LNCaP [4],13
same,Ratio IC50,[5],16
same,Ratio IC50,[6],16
CCCCCCOc1cc(O)c2c(=O)c(O)c(-c3ccc4c(c3)OC(c3ccc(O)c(OC)c3)C(CO)O4)oc2c1 (centres undefined),IC50,LNCaP [1],4.01 µM
same,IC50,[2],8.84 µM
same,IC50,[3],6.94 µM
same,Ratio IC50,LNCaP [4],11
same,Ratio IC50,[5],11
same,Ratio IC50,[6],10
COc1cc(C2Oc3cc([C@H]4Oc5cc(OCc6ccccc6)cc(O)c5C(=O)[C@@H]4O)ccc3OC2CO)ccc1O (some centres undefined),IC50,LNCaP [1],2.04 µM
same,IC50,[2],8.77 µM
same,IC50,[3],5.29 µM
same,Ratio IC50,LNCaP [4],21
same,Ratio IC50,[5],11
same,Ratio IC50,[6],14
CCOc1cc(O)c2c(c1)O[C@H](c1ccc3c(c1)OC(c1ccc(O)c(OC)c1)C(CO)O3)[C@@H](O)C2=O (some centres undefined),IC50,LNCaP [1],0.35 µM
same,IC50,[2],27.7 µM
same,IC50,[3],16.1 µM
same,Ratio IC50,LNCaP [4],123
same,Ratio IC50,[5],3
same,Ratio IC50,[6],5
CCOc1cc(O)c2c(=O)c(OCC)c(-c3ccc4c(c3)OC(c3ccc(O)c(OC)c3)C(CO)O4)oc2c1 (centres undefined),IC50,LNCaP [1],5.57 µM
same,IC50,[2],10.4 µM
same,IC50,[3],8.5 µM
same,Ratio IC50,LNCaP [4],8
same,Ratio IC50,[5],9
same,Ratio IC50,[6],9
COc1cc(O)c2c(c1)O[C@H](c1ccc3c(c1)OC(c1ccc(O)c(OC)c1)C(CO)O3)[C@@H](O)C2=O (some centres undefined),IC50,LNCaP [1],0.44 µM
same,IC50,[2],25.1 µM
same,IC50,[3],12.4 µM
same,Ratio IC50,LNCaP [4],98
same,Ratio IC50,[5],4
same,Ratio IC50,[6],6
CCCCOc1cc(O)c2c(c1)O[C@H](c1ccc3c(c1)OC(c1ccc(O)c(OC)c1)C(CO)O3)[C@@H](O)C2=O (some centres undefined),IC50,LNCaP [1],2.51 µM
same,IC50,[2],12 µM
same,IC50,[3],5.38 µM
same,Ratio IC50,LNCaP [4],17
same,Ratio IC50,[5],8
same,Ratio IC50,[6],14
CCCOc1cc(O)c2c(c1)O[C@H](c1ccc3c(c1)OC(c1ccc(O)c(OC)c1)C(CO)O3)[C@@H](O)C2=O (some centres undefined),IC50,LNCaP [1],4.66 µM
same,IC50,[2],30.3 µM
same,IC50,[3],18.5 µM
same,Ratio IC50,LNCaP [4],9
same,Ratio IC50,[5],3
same,Ratio IC50,[6],4
CCCCCCCOc1cc(O)c2c(c1)O[C@H](c1ccc3c(c1)OC(c1ccc(O)c(OC)c1)C(CO)O3)[C@@H](O)C2=O (some centres undefined),IC50,LNCaP [1],4.57 µM
same,IC50,[2],17.4 µM
same,IC50,[3],10.9 µM
same,Ratio IC50,LNCaP [4],9
same,Ratio IC50,[5],5
same,Ratio IC50,[6],7
